Here are results for two molecules from paper PMC2386536 (The Journal of Endocrinology, 2008).

SMILES strings stand for the structures.

Data set [1] is described as follows: mean arterial blood pressure and heart rate during ischaemia–reperfusion. To be noted: data not shown. In kind it is in vivo, rat. The method, boiled down:
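They were then dosed with test compound or vehicle for 5 days, with the last dose 2–3 h before surgery. Under pentobarbitone anaesthesia (60 mg/kg i.p.), MABP was recorded via a carotid artery cannula. The protocol was 20-min stabilisation, 45-min LCA occlusion, then 2-h reperfusion.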

Data set [2] concerns ischaemia–reperfusion injury in the rat. Briefly: EPR free radical production from hearts after in vivo ischaemia–reperfusion. To be noted: CP-H spin trap. In a few lines:
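Hearts were excised after in vivo ischaemia–reperfusion (45 min/2 h) and perfused retrogradely with warmed, gassed Krebs–Henseleit. With the LCA snare re-tied, 10 μl of 10−1 M CP-H spin trap was injected above the heart and 500 μl perfusate (drops 6–11) collected, four times per heart and averaged. This was repeated with the snare released, then with 500 U SOD. Samples were incubated at 37 °C for 20 min and read by EPR.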

The test system of data set [3] is ischaemia and reperfusion in the rabbit. The following applies: in vivo; cited from earlier work.

In the case of `C[C@]12CC[C@@H]3c4ccc(O)cc4CC[C@H]3[C@@H]1CC[C@@H]2O` [17βE2, 17β-oestradiol], the “effect on MABP pattern and MABP at end of ischaemia or reperfusion” value in data set [1] was “did not have a significant effect”. In data set [2], the “free radical production from the AAR compared with placebo/vehicle” value is listed as “Significantly fewer free radicals”.
On to `CCCc1c(-c2ccc(O)cc2)nn(-c2ccc(O)cc2)c1-c1ccc(O)cc1` [PPT, 4,4,4-4 propyl-(1H)-pyrazole 1,3,5-triyltrisphenol], for which the “cardioprotection / infarct size” value in data set [3] is “reduced infarct size”.
